Test results from PMC6555264 (Infection and Drug Resistance, 2019).
Values joined by “and” are separate entries in the source; they are usually repeats but may differ in a detail not shown here. Identical values can stand only once.

Legend:
[1] = test system: panel of MDR Gram-negative pathogenic bacterial strains; assay: Broth dilution MIC, whole panel; type: cell-based; settings: for fold reduction of MIC in the presence of AR-12: certain polymyxin-resistant Gram-negative bacterial strains
Outline: (§1)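 Colonies from Mueller-Hinton II agar (37°C, overnight) were suspended in PBS, sized by OD600 and diluted in CAMHB, giving a final inoculum of 5×10^5 CFU/ml. Single-drug MICs: 96-well round-bottom plates, static 37°C for 18–24 h, growth scored visually. Checkerboard: twofold polymyxin B or colistin (0.13–64 or 128 μg/ml) against twofold test compound (1–64 or 128 μg/ml; DMSO stock), incubated 16–20 h.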

B. pseudomallei = type: cell-based, Burkholderia pseudomallei
[2] = Maximum tolerated dose in mice; type: in vivo; settings: p.o.
B. mallei = type: cell-based, Burkholderia mallei
[3] = test system: A. baumannii strains and K. pneumoniae strains; assay: Dansyl polymyxin permeability assay; type: cell-based; settings: increasing concentrations of AR-12; depending on the strain; DP 0.6 μM
Outline: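 Log-phase cells (overnight culture subcultured 1:100 for 2–3 h) were pelleted at 0.5 OD-equivalent and resuspended in 1 ml of 5 mM HEPES at room temperature. Fluorescence was read at room temperature (ex 320, em 500 nm), with cell-free wells subtracted. Two or more repeats.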

Serratia marcescens = type: cell-based
Proteus mirabilis = type: cell-based
[4] = Pharmacokinetic study in mice, oral; type: in vivo, Balb/c mice
Outline: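 Female Balb/c mice received a single oral dose of test compound at 80 mg/kg, formulated at 8 mg/mL in 10% Solutol HS 15. Plasma was sampled at 0, 0.5, 1, 2, 4, 8, 10 and 24 h, with 3 mice per time point. Drug levels were quantified by HPLC.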

[5] = test system: Francisella tularensis and F. novicida in THP-1 macrophages; settings: cited from earlier work
K. pneumoniae [6] = assay: Broth microdilution MIC, alone and with AR-12; type: cell-based, Klebsiella pneumoniae; settings: for MIC: drug alone; for MIC (4 µg/ml AR-12): with 4 µg/ml AR-12
Outline: as §1

A. baumannii [7] = assay: Broth microdilution MIC, alone and with AR-12; type: cell-based, Acinetobacter baumannii; settings: for MIC: strain 34299 (JMI Laboratories), drug alone; for fold reduction of MIC in the presence of 4 μg/ml of AR-12: MDR A. baumannii (2 out of 4 strains tested); for MIC (4 µg/ml AR-12): strain 34299, with 4 µg/ml AR-12
Outline: as §1

Enterobacter cloacae = type: cell-based
Francisella strains = settings: cited from earlier work
[8] = test system: ampicillin and kanamycin-resistant E. coli strain; settings: laboratory-generated ampicillin and kanamycin-resistant E. coli; cited from earlier work
Providencia stuartii = type: cell-based
cyclooxygenase 2 (COX-2) = settings: eukaryotic host; cited from earlier work
[9] = test system: MDR clinical isolate of N. gonorrhoeae; settings: cited from earlier work
Protein binding in mice = type: in vitro ADME
[10] = test system: A. baumannii and K. pneumoniae strains; assay: N-phenyl-1-naphthylamine; type: cell-based; settings: AR-12 4 μg/ml and 8 μg/ml
Outline: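 Cell suspensions were prepared as for the dansyl polymyxin assay (log phase, in 5 mM HEPES). Cells were added at 1:4 to a HEPES/NPN/test compound mix, in triplicate. Fluorescence was read at room temperature (ex 355, em 405 nm), with cell-free wells subtracted. Two or more independent repeats.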

A. baumannii [11] = assay: Bacterial growth assay; type: cell-based, Acinetobacter baumannii
Outline: (§2)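 Cultures were grown overnight (~16 h) in CAMHB at 37°C with shaking, then subcultured 1:100 for 2–3 h to log phase. 5×10^5 CFU/ml were dispensed into CAMHB wells holding preset drug concentrations, in triplicate. Plates were shaken at 37°C, with OD600 read automatically every 15 min for 24 h. Two or more independent repeats.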

K. pneumoniae [12] = assay: Bacterial growth assay; type: cell-based, Klebsiella pneumoniae
Outline: as §2

[13] = strain 30835 (JMI Laboratories)

Compound | MIC (B. pseudomallei) [µg/mL] | MIC (B. mallei) [µg/mL] | MIC (Serratia marcescens) [µg/mL] | MIC (Proteus mirabilis) [µg/mL] | MIC (K. pneumoniae [6]; strain 0010 (CDC)) [µg/mL] | MIC (K. pneumoniae [6]; strain 101434 (USAMRIID)) [µg/mL] | MIC (K. pneumoniae [6]; strain 101522 (USAMRIID)) [µg/mL] | MIC (K. pneumoniae [6]; strain 101783 (USAMRIID)) [µg/mL] | MIC (A. baumannii [7]) [µg/mL] | MIC (Providencia stuartii) [µg/mL] | fold reduction of MIC in the presence of AR-12 [1] | MIC (4 µg/ml AR-12) (Serratia marcescens) | MIC (4 µg/ml AR-12) (Proteus mirabilis) | MIC (4 µg/ml AR-12) (K. pneumoniae [6]; strain 0010) [µg/mL] | MIC (K. pneumoniae [6]; [13]) [µg/mL] | MIC (4 µg/ml AR-12) (K. pneumoniae [6]; strain 30835) [µg/mL] | MIC (4 µg/ml AR-12) (K. pneumoniae [6]; strain 101434) [µg/mL] | MIC (4 µg/ml AR-12) (K. pneumoniae [6]; strain 101783) [µg/mL] | fold reduction of MIC in the presence of 4 μg/ml of AR-12 (A. baumannii [7]) | MIC (4 µg/ml AR-12) (A. baumannii [7]) [µg/mL] | further results
NCC(=O)Nc1ccc(-n2nc(C(F)(F)F)cc2-c2ccc3c(ccc4ccccc43)c2)cc1 [AR-12] | >128 | >128 | >64 | >64 | >64 | >64 | >64 | >64 | >128 | >64 | – | – | – | – | – | – | – | – | – | – | lowest AR-12 concentration at which the potentiating activity was observed for majority of the MDR strains ([1]; combination with polymyxin B or colistin): 4 µg/mL; MIC of AR-12 alone ([1]; panel of MDR pathogens, tested upto 64 µg/ml): > 64 µg/mL; maximum tolerated dose [2]: 100 mg/kg; enhancement of dansyl polymyxin B (DP) fluorescence [3]: 25–50 fold; bioavailability [4]: poor; AUC (0–24 hrs) ([4]; 80 mg/kg, p.o., q.d.): 41400 ng·h/mL; Cmax ([4]; 80 mg/kg, p.o., q.d.): 2100 ng/mL; Tmax ([4]; 80 mg/kg, p.o., q.d.): 10 h; plasma levels sustained over a 24 hrs period ([4]; 80 mg/kg, p.o., q.d.): 1.5–2.1 μg/mL and ~ 2 μg/mL; intracellular survival of bacteria in macrophages [5]: inhibit the intracellular survival; MIC (Enterobacter cloacae): >64 µg/mL; direct antibacterial activity (Francisella strains): did not have any direct antibacterial activity; bacterial growth [8]: significantly inhibited the growth; COX-2 inhibitory activities (cyclooxygenase 2 (COX-2)): devoid of cyclooxygenase 2 (COX-2) inhibitory activities; bacterial proliferation [9]: reduced the proliferation; protein bound (Protein binding in mice): 99%; effect on NPN fluorescence (outer membrane permeability) [10]: increased the fluorescence of NPN
colistin | – | – | >64 | >64 | 8 | >64 | >64 | >64 | >64 | >64 | 4–60 fold | >64 µg/mL | >64 µg/mL | 8 | >64 | 16 | 16 | 1 | 4–16 fold | 4 | colistin concentration giving growth inhibition (A. baumannii [11]; MDR A. baumannii 34299, colistin alone): > 32 µg/mL; colistin concentration giving growth inhibition (A. baumannii [11]; MDR A. baumannii 34299, in the presence of 4 μg/ml AR-12): 1 µg/mL; colistin concentration giving growth inhibition (A. baumannii [11]; polymyxin sensitive ATCC A. baumannii 19606, colistin alone): 0.5 µg/mL; colistin concentration giving growth inhibition (A. baumannii [11]; polymyxin sensitive ATCC A. baumannii 19606, in the presence of 4 μg/ml AR-12): 0.015 µg/mL; colistin concentration giving growth inhibition (K. pneumoniae [12]; MDR K. pneumoniae 30835, colistin alone): 8 µg/mL; colistin concentration giving growth inhibition (K. pneumoniae [12]; MDR K. pneumoniae 30835, in the presence of 4 μg/ml AR-12): 1 µg/mL; colistin concentration giving growth inhibition (K. pneumoniae [12]; polymyxin sensitive ATCC K. pneumoniae 13833, colistin alone): 2 µg/mL; colistin concentration giving growth inhibition (K. pneumoniae [12]; polymyxin sensitive ATCC K. pneumoniae 13833, in the presence of 4 μg/ml AR-12): 0.125 µg/mL; fold reduction of MIC in the presence of 4 μg/ml of AR-12 (K. pneumoniae [6]; MDR K. pneumoniae (polymyxin B 7 out of 7, colistin 5 out of 7 strains tested)): 4–60 fold; MIC (4 µg/ml AR-12) (K. pneumoniae [6]; strain 101522): 8 µg/mL; MIC (4 µg/ml AR-12) (Enterobacter cloacae): 16 µg/mL; MIC (4 µg/ml AR-12) (Providencia stuartii): >64 µg/mL
polymyxin B | >128 | 128 | >64 | >64 | 2 | 64 | 64 | >64 | 16 | >64 | 4–60 fold | >64 µg/mL and 64 µg/mL | 64 µg/mL and >64 µg/mL | 2 | 128 | ≤2 | 16 | 2 | 4–16 fold | ≤2 | MIC (4 µg/ml AR-12) (B. pseudomallei): >128 µg/mL; MIC (4 µg/ml AR-12) (B. mallei): 128 µg/mL; MIC (4 µg/ml AR-12) (Providencia stuartii): >64 µg/mL
